Measured values from ChEMBL document CHEMBL5712887, “Disruption of BRD4 at H3K27Ac-enriched enhancer region correlates with decreased c-Myc expression in Merkel cell carcinoma” (Epigenetics, 2015).
The source made the active and inactive calls. No cut-off for these calls is given here.

Tests used:
[1] = Toxicity in human MCC-3 cells xenografted NSG mouse assessed as effect on body weight at 50 mg/kg, ip administered daily for 3 weeks; format: organism-based; settings: in vivo, 504 h
Procedure, shortened: (§1)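 Mice with subcutaneous xenografts dosed i.p. daily for 3 weeks (vehicle 10% 2-hydroxypropyl-β-cyclodextrin in water) and monitored daily. Toxicity judged from body weight, food and water intake, activity and general examination.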

[2] = Toxicity in human MCC-3 cells xenografted NSG mouse assessed as effect on activity at 50 mg/kg, ip administered daily for 3 weeks; format: organism-based; settings: in vivo, 504 h; procedure, shortened: as §1
[3] = Toxicity in human MKL-1 cells xenografted NSG mouse assessed as effect on general examination at 50 mg/kg, ip administered daily for 3 weeks; format: organism-based; settings: in vivo, 504 h; procedure, shortened: as §1
[4] = Antitumor activity against human MKL-1 cells xenografted in NSG mouse assessed as reduction in tumor volume at 50 mg/kg, ip administered daily for 3 weeks and measured post-last dose by caliper method relative to control; format: functional; design: scale not given: the % may be the effect or the level left
Procedure, shortened: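 NSG mice with subcutaneous flank xenografts (MKL-1: 2 × 10^7 cells in matrigel), randomised at ~100 mm3 (n ≥ 7 per group). Dosed i.p. daily for 3 weeks; vehicle 10% 2-hydroxypropyl-β-cyclodextrin in water. Calipers, volume = L2 × W/2; final tumour volume, mean ± SEM, Mann-Whitney test.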

MCC-3 [5] = test: Antitumor activity against human MCC-3 cells xenografted in NSG mouse assessed as effect on BRD4 expression at 50 mg/kg, ip administered daily for 3 weeks and measured post-last dose by immunoblotting method; format: functional, organism-based
Procedure, shortened: (§2)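 Tumours excised at endpoint from NSG mice bearing subcutaneous flank xenografts (~100 mm3 at randomisation), dosed i.p. daily for 3 weeks, vehicle 10% 2-hydroxypropyl-β-cyclodextrin in water. Lysates resolved by SDS-PAGE, electroblotted to PVDF (200V, 2 h). Membranes blocked in 5% milk, primary antibody overnight at 4°C, then secondary 1 h, and detected by ECL.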

[6] = Toxicity in human MCC-3 cells xenografted NSG mouse assessed as effect on general examination at 50 mg/kg, ip administered daily for 3 weeks; format: organism-based; settings: in vivo, 504 h; procedure, shortened: as §1
[7] = Antitumor activity against human MCC-3 cells xenografted in NSG mouse assessed as reduction in tumor volume at 50 mg/kg, ip administered daily for 3 weeks and measured post-last dose by caliper method relative to control; format: functional; design: scale not given: the % may be the effect or the level left
[8] = Toxicity in human MKL-1 cells xenografted NSG mouse assessed as effect on food intake at 50 mg/kg, ip administered daily for 3 weeks; format: organism-based; settings: in vivo, 504 h; procedure, shortened: as §1
Mus musculus = test: In vivo disruption of BRD4 occupancy at the putative c-Myc super-enhancer region in human MCC-3 cells xenografted NSG mouse at 50 mg/kg, ip administered daily for 3 weeks and measured post-last dose by ChIP-qPCR analysis; format: functional, organism-based
Procedure, shortened: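 Frozen xenograft tumours crosslinked with 1% formaldehyde for 10 min, quenched with 0.125 M glycine, lysed and sonicated. Anti-BRD4 IP on anti-rabbit IgG beads. SYBR qPCR with primers at the putative c-Myc super-enhancer, plus control regions 5000 bp up- and downstream. 3 biological replicates, vehicle versus treated.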

[9] = Toxicity in human MKL-1 cells xenografted NSG mouse assessed as effect on activity at 50 mg/kg, ip administered daily for 3 weeks; format: organism-based; settings: in vivo, 504 h; procedure, shortened: as §1
[10] = Toxicity in human MKL-1 cells xenografted NSG mouse assessed as effect on water intake at 50 mg/kg, ip administered daily for 3 weeks; format: organism-based; settings: in vivo, 504 h; procedure, shortened: as §1
[11] = Toxicity in human MKL-1 cells xenografted NSG mouse assessed as effect on body weight at 50 mg/kg, ip administered daily for 3 weeks; format: organism-based; settings: in vivo, 504 h; procedure, shortened: as §1
[12] = Toxicity in human MCC-3 cells xenografted NSG mouse assessed as effect on water intake at 50 mg/kg, ip administered daily for 3 weeks; format: organism-based; settings: in vivo, 504 h; procedure, shortened: as §1
MCC-3 [13] = test: Antitumor activity against human MCC-3 cells xenografted in NSG mouse assessed as reduction in c-Myc expression at 50 mg/kg, ip administered daily for 3 weeks and measured post-last dose by immunoblotting method; format: functional, organism-based; procedure, shortened: as §2
MCC-3 [14] = test: Antitumor activity against human MCC-3 cells xenografted in NSG mouse assessed as effect on H3K27Ac expression at 50 mg/kg, ip administered daily for 3 weeks and measured post-last dose by immunoblotting method; format: functional, organism-based; procedure, shortened: as §2
[15] = Toxicity in human MCC-3 cells xenografted NSG mouse assessed as effect on food intake at 50 mg/kg, ip administered daily for 3 weeks; format: organism-based; settings: in vivo, 504 h; procedure, shortened: as §1
MCC-3 [16] = test: Antitumor activity against human MCC-3 cells xenografted in NSG mouse assessed as reduction in c-Myc mRNA expression at 50 mg/kg, ip administered daily for 3 weeks and measured post-last dose by qRT-PCR analysis; format: functional, organism-based
Procedure, shortened: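 Excised xenograft tumours from NSG mice dosed i.p. daily for 3 weeks (vehicle 10% 2-hydroxypropyl-β-cyclodextrin in water) versus vehicle group. c-Myc mRNA measured by qRT-PCR on 3 biological replicates.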

Cc1sc2c(c1C)C(c1ccc(Cl)cc1)=N[C@@H](CC(=O)OC(C)(C)C)c1nnc(C)n1-2
Activity [1]: Non-Toxic
Activity [2]: Non-Toxic
Activity [3]: Non-Toxic
Activity [4]: 48.9%
Activity (MCC-3 [5]): inactive
Activity [6]: Non-Toxic
Activity [7]: 75.6%
Activity [8]: Non-Toxic
Activity (Mus musculus): Active
Activity [9]: Non-Toxic
Activity [10]: Non-Toxic
Activity [11]: Non-Toxic
Activity [12]: Non-Toxic
Activity (MCC-3 [13]): Active
Activity (MCC-3 [14]): inactive
Activity [15]: Non-Toxic
Activity (MCC-3 [16]): Active
